Data from ChEMBL document CHEMBL1152806, “Discovery of a potent, selective, and orally efficacious pyrimidinooxazinyl bicyclooctaneacetic acid diacylglycerol acyltransferase-1 inhibitor” (J Med Chem, 2009).
In brackets after ≈: the same amount, converted by molar mass. Activity calls are given as the source filed them. No cut-off for these calls is given here.

Assays:
[1] = test system: Rattus norvegicus; experiment: Reduction of plasma triacylglycerol excursion in 14 hrs fasted Han-Wistar rat at 0.1 mg/kg, po treated 2 hrs before bolus corn oil administration measured 1.5 hrs post corn oil challenge by oral lipid tolerance test relative to control; format: functional; design: scale not given: the % may be the effect or the level left
Summary of the method: (§1)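 Male Han-Wistar rats (~230 g) on chow diet were fasted 14 h and given compound by oral gavage, suspended in HPMC/Tween. A corn oil bolus (5 mL/kg) followed 2 h later. After 1.5 h, blood was drawn from the abdominal vena cava and plasma TAG measured colorimetrically (GPO-PAP). Result is % reduction versus vehicle-treated controls; n = 6.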

[2] = test system: Rattus norvegicus; experiment: Reduction of plasma triacylglycerol excursion in 14 hrs fasted Han-Wistar rat at 0.3 mg/kg, po treated 2 hrs before bolus corn oil administration measured 1.5 hrs post corn oil challenge by oral lipid tolerance test relative to control; format: functional; design: scale not given: the % may be the effect or the level left; summary of the method: as §1
[3] = test system: Rattus norvegicus; experiment: Reduction of plasma triacylglycerol excursion in 14 hrs fasted Han-Wistar rat at 1 mg/kg, po treated 2 hrs before bolus corn oil administration measured 1.5 hrs post corn oil challenge by oral lipid tolerance test relative to control; format: functional; design: scale not given: the % may be the effect or the level left; summary of the method: as §1
[4] = test system: Rattus norvegicus; experiment: Reduction of adipose triacylglycerol synthesis in 14 hrs fasted Han-Wistar rat assessed as decrease in ratio of [3H]palmitic acid incorporation into TAG and DAG at 1 mg/kg, po after 1.5 hrs relative to control; format: functional; design: scale not given: the % may be the effect or the level left
Summary of the method: (§2)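 Male Han-Wistar rats (~300 g) on chow diet were given compound by oral gavage, suspended in HPMC/Tween. At 1.5 h they were anaesthetised with inactin and a bolus of [3H]-palmitic acid was given via a jugular cannula. Epididymal fat was taken 20 min later, homogenised in duplicate with [14C]-oleic acid internal standard, and lipids separated by HPLC. Result is % reduction of the TAG/DAG label ratio versus vehicle; n = 10.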

[5] = test system: Rattus norvegicus; experiment: Reduction of adipose triacylglycerol synthesis in 14 hrs fasted Han-Wistar rat assessed as decrease in ratio of [3H]palmitic acid incorporation in to TAG and DAG at 3 mg/kg, po after 1.5 hrs relative to control; format: functional; design: scale not given: the % may be the effect or the level left; summary of the method: as §2
[6] = test system: Rattus norvegicus; experiment: Reduction of adipose triacylglycerol synthesis in 14 hrs fasted Han-Wistar rat assessed as decrease in ratio of [3H]palmitic acid incorporation in to TAG and DAG at 8 mg/kg, po after 1.5 hrs relative to control; format: functional; design: scale not given: the % may be the effect or the level left; summary of the method: as §2
[7] = test system: Mus musculus; experiment: Inhibition of dietary-induced obesity in obese […] mouse model assessed as reduction in body weight at 20 mg/kg, po qd for 3 days relative to start weight; format: functional, organism-based; design: dose 20 mg/kg
Summary of the method: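 Female C57BL/6 mice fed high-calorie cafeteria diet for 15 weeks to about 29 g, randomized into groups of 12. Oral gavage (10 mL/kg) once daily for 3 days, 2 h before the dark phase. Body weight recorded daily before dosing and expressed as percent change from day 0, compared with vehicle-treated diet-matched controls.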

[8] = Lipophilicity, log D of the compound; format: physicochemical; conditions: octanol/water
[9] = Aqueous solubility at pH 7.4; format: physicochemical; conditions: buffer
[10] = test system: Plasma; experiment: Fraction unbound in rat plasma by LC-UVMS; format: ADME, cell-free
Summary of the method: (§3)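 Equilibrium dialysis in plasma of the relevant species at 37 °C; free and bound drug quantified by LC-UVMS; reported as % free.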

[11] = test system: Plasma; experiment: Fraction unbound in dog plasma by LC-UVMS; format: ADME, cell-free, Canis lupus familiaris; summary of the method: as §3
[12] = test system: Plasma; experiment: Fraction unbound in human plasma by LC-UVMS; format: ADME, cell-free; summary of the method: as §3
[13] = Apparent permeability from apical to basolateral side in MDCK cells at 10 uM; format: ADME, cell-based, Canis lupus familiaris; conditions: dog, read-out: permeability
Summary of the method: (§4)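 Cultured MDCK cells incubated with compound at 10 µM; apparent permeability (Papp, ×10^-6 cm/s) measured in both apical-to-basolateral and basolateral-to-apical directions.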

[14] = Apparent permeability from basolateral to apical side in MDCK cells at 10 uM; format: ADME, cell-based, Canis lupus familiaris; conditions: dog, read-out: permeability; summary of the method: as §4
[15] = target: T1, Diacylglycerol O-acyltransferase 1 (Homo sapiens, UniProt O75907); experiment: Inhibition of human recombinant DGAT1 expressed in Sf9 cells by liquid scintillography
T1 sequence (O75907 whole entry): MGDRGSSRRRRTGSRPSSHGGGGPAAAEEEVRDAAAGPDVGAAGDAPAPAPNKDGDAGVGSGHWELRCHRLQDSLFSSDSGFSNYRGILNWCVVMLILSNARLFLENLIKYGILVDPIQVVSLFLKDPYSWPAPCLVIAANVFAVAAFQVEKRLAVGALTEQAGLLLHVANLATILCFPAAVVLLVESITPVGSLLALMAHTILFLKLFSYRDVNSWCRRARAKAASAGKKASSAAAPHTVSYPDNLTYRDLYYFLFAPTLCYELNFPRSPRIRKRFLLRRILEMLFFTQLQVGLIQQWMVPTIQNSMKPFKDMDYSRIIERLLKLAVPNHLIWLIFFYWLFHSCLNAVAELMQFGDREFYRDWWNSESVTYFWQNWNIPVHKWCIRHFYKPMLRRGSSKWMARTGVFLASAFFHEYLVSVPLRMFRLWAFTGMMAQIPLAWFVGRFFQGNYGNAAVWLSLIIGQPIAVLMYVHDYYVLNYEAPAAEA

[16] = target: T2, Diacylglycerol O-acyltransferase 2 (Homo sapiens) (UniProt Q96PD7); experiment: Inhibition of human DGAT2 at 10 uM by liquid scintillography
T2 sequence (whole entry): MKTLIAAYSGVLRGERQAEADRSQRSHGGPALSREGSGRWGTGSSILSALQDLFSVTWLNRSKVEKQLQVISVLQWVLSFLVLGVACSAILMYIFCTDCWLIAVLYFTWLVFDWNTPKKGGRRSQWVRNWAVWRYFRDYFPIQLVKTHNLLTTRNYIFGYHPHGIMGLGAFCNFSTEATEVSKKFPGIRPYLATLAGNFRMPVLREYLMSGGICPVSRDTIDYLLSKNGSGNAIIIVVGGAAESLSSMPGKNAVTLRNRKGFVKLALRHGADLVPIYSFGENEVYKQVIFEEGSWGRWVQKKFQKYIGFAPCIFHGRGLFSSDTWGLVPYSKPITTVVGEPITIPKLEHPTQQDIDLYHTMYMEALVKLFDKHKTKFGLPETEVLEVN

[17] = target: T3, Diacylglycerol O-acyltransferase 1 (Rattus norvegicus, UniProt Q9ERM3); experiment: Inhibition of rat microsomal DGAT1 by liquid scintillography
T3 sequence (Q9ERM3 whole entry): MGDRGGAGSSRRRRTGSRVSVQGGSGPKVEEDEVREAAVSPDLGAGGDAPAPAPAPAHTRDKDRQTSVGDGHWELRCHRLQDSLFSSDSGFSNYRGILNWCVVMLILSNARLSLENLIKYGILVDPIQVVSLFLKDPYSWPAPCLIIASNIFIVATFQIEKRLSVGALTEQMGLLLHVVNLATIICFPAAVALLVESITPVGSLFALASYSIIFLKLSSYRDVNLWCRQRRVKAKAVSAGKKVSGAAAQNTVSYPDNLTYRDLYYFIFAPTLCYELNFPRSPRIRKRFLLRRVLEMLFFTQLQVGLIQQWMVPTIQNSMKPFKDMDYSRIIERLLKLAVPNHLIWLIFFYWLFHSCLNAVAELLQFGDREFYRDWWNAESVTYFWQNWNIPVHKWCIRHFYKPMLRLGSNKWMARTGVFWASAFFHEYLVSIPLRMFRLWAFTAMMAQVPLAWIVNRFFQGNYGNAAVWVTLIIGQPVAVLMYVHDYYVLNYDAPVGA

[18] = test system: HuTu80; experiment: Inhibition of triacylglycerol synthesis in human HuTu 80 cells after 30 mins; format: functional, cell-based; conditions: HuTu80, 0.5 h
Summary of the method: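 Confluent HuTu 80 cells in serum-free medium, preincubated 30 min with compound (0.1% DMSO final). Then given 0.12 mM sodium oleate plus 1 µCi/mL 14C-oleate complexed to 0.03 mM BSA. Cells solubilized in SDS and lipids extracted; 14C in triacylglycerol measured by normal-phase HPLC with radio-flow detection. Lowry protein determined.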

[19] = test system: Hepatocyte; experiment: Metabolic stability in rat hepatocytes assessed as conversion to acyl glucuronide form after 2 hrs; format: ADME, cell-based
[20] = Metabolic stability in dog hepatocytes assessed as conversion to acyl glucuronide form after 2 hrs; format: ADME, cell-based, Canis lupus familiaris, Hepatocyte
[21] = test system: Hepatocyte; experiment: Metabolic stability in human hepatocytes assessed as conversion to acyl glucuronide form after 2 hrs; format: ADME, cell-based
[22] = Metabolic stability in rat alamethicin-activated microsomes assessed as conversion to acyl glucuronide form after 1 hr; format: ADME, Microsome
[23] = Metabolic stability in dog alamethicin-activated microsomes assessed as conversion to acyl glucuronide form after 1 hr; format: ADME, Canis lupus familiaris, Microsome

CC1(C)Oc2ncnc(N)c2N=C1c1ccc(C23CCC(CC(=O)O)(CC2)CC3)cc1
Activity [1]: 38%
Activity [2]: 57%
Activity [3]: 72%
Activity [4]: 37%
Activity [5]: 57%
Activity [6]: 54%
Activity [7]: Active
logD [8]: 1.9
solubility [9]: 12 µM (≈ 5.05 µg/mL)
Fu [10]: 0.91%
Fu [11]: 0.6%
Fu [12]: 1%
Papp A→B at 10 µM [13]: 18 ×10⁻⁶ cm/s
Papp B→A at 10 µM [14]: 26 ×10⁻⁶ cm/s
IC50 [15]: 15 nM
inhibition [16]: 0%
IC50 [17]: 9 nM
IC50 [18]: 3 nM
Stability [19]: 18%
Stability [20]: 38%
Stability [21]: 17%
Stability [22]: 9%
Stability [23]: 76%
